Data: ChEMBL document CHEMBL4257576, “4-Iminooxazolidin-2-one as a Bioisostere of the Cyanohydrin Moiety: Inhibitors of Enterovirus 71 3C Protease” (J Med Chem, 2018)

System: not listed separately
Assay: Half life in ICR (CD-1) mouse plasma by HPLC analysis
Type: ADME, cell-free
Conditions: not given
Summary of the method: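 Compound was incubated in human or mouse plasma and its remaining level followed over time to obtain t1/2. Each point is n = 3 with standard deviation bars.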

Compound | half-life [h]
Cc1cc(C(=O)N[C@@H](Cc2ccc(F)cc2)C(=O)N[C@@H](C[C@@H]2CCCNC2=O)[C@H](C#N)OC(=O)N2CCOCC2)no1 | > 2

System: not listed separately
Assay: Drug metabolism in PBS buffer at pH 7.4
Type: physicochemical
Conditions: not given

Compound | Drug metabolism
Cc1cc(C(=O)N[C@@H](Cc2ccc(F)cc2)C(=O)N[C@@H](C[C@@H]2CCCNC2=O)[C@H](C#N)OC(=O)N2CCOCC2)no1 | Metabolite_Notdetected

Target: Genome polyprotein (Enterovirus A71, UniProt A0A1D8D5K2)
Assay: Inhibition of EV71 3C protease expressed in Escherichia coli BL21(DE3) using NMA-IEALFQGPPK(DNP)FR as substrate preincubated for 0.5 hrs followed by substrate addition by fluorescence assay
Conditions: not given
Summary of the method: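 Values reported as Ki (µM), each the mean of three independent experiments with SEM (n=3).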

Chain of Genome polyprotein (A0A1D8D5K2 whole entry): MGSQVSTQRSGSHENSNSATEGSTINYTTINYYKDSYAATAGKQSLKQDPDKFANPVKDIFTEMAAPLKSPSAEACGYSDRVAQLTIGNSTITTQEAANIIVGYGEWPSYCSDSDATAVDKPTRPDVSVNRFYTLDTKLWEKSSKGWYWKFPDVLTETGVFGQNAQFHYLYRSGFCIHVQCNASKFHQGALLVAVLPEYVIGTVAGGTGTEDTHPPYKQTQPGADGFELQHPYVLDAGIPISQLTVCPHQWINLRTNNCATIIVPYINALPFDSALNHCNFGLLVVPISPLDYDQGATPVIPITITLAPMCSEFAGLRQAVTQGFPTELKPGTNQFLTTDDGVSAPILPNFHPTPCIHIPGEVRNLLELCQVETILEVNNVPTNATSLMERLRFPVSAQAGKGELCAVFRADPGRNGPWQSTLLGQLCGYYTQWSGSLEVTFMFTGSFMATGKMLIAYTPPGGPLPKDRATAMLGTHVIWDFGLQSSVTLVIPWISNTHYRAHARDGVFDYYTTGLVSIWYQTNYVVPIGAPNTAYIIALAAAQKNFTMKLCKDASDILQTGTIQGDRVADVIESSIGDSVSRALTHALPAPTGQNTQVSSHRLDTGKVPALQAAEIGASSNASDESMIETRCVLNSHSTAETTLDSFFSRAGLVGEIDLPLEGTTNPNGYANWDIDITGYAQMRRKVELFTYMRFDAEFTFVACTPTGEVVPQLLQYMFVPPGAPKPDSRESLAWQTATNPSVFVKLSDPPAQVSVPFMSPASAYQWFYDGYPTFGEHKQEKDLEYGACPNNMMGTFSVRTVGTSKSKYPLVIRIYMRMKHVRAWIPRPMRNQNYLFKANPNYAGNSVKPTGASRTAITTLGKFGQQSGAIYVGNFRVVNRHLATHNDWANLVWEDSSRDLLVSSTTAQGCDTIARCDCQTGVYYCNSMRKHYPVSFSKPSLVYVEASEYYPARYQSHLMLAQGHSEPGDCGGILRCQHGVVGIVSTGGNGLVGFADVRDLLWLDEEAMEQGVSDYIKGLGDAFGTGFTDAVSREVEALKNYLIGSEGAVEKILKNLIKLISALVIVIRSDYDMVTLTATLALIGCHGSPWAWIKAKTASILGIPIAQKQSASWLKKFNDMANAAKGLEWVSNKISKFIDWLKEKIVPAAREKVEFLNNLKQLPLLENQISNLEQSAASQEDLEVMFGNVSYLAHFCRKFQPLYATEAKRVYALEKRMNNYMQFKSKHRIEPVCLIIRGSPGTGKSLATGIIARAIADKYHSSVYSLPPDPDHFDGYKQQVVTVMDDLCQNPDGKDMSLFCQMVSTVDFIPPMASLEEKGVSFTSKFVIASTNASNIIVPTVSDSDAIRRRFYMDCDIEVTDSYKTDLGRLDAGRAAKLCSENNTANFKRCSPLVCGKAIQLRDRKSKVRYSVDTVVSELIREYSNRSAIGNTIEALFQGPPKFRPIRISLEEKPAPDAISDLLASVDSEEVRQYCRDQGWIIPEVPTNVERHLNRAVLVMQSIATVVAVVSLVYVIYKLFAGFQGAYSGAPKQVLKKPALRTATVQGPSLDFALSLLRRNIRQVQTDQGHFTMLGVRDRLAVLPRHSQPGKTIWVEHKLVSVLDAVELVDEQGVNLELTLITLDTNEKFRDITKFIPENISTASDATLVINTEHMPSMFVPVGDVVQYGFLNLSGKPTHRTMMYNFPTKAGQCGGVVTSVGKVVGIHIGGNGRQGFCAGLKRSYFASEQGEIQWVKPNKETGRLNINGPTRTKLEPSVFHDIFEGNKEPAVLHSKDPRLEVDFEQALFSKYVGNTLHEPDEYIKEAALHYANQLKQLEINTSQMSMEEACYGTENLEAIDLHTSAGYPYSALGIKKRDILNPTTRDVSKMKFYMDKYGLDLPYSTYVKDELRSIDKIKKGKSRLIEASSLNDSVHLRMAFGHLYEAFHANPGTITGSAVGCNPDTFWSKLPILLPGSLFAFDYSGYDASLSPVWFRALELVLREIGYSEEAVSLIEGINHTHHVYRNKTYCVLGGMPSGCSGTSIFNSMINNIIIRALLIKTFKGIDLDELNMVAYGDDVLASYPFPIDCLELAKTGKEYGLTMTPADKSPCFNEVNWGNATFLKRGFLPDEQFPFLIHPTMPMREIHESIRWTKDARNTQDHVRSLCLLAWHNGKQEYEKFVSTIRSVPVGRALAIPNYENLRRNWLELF

Compound | Ki [µM]
Cc1cc(C(=O)N[C@@H](Cc2ccc(F)cc2)C(=O)N[C@@H](C[C@@H]2CCCNC2=O)[C@@H](C#N)OC(=O)NC2CC2)no1 | 6.21
Cc1cc(C(=O)N[C@@H](Cc2ccc(F)cc2)C(=O)N[C@@H](C[C@@H]2CCCNC2=O)[C@@H]2OC(=O)N(C(C)C)C2=N)no1 | 0.061
CCCCN1C(=N)[C@@H]([C@H](C[C@@H]2CCCNC2=O)NC(=O)[C@H](Cc2ccc(F)cc2)NC(=O)c2cc(C)on2)OC1=O | 2.54
CCN1C(=N)[C@H]([C@H](C[C@@H]2CCCNC2=O)NC(=O)[C@H](Cc2ccc(F)cc2)NC(=O)c2cc(C)on2)OC1=O | 3.53
Cc1cc(C(=O)N[C@@H](Cc2ccc(F)cc2)C(=O)N[C@@H](C[C@@H]2CCCNC2=O)[C@H]2OC(=O)N(C3CC3)C2=N)no1 | 1.71
Cc1cc(C(=O)N[C@@H](Cc2ccc(F)cc2)C(=O)N[C@@H](C[C@@H]2CCCNC2=O)[C@H](C#N)OC(=O)C(C)C)no1 | 0.24
CNC(=O)O[C@@H](C#N)[C@H](C[C@@H]1CCCNC1=O)NC(=O)[C@H](Cc1ccc(F)cc1)NC(=O)c1cc(C)on1 | 0.071

System: Enterovirus A71
Assay: Antiviral activity against Enterovirus A71 infected in human RD cells receiving pEV71-Luc subgenomic replicon stocks from HEK-293T cells
Type: functional, organism-based
Conditions: Enterovirus A
Summary of the method: (§1)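 Values (EC50, CC50) are the average of three independent experiments, with SEM (n = 3).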

Compound | EC50 [µM]
Cc1cc(C(=O)N[C@@H](Cc2ccc(F)cc2)C(=O)N[C@@H](C[C@@H]2CCCNC2=O)[C@@H](C#N)OC(=O)NC2CC2)no1 | 12.8
Cc1cc(C(=O)N[C@@H](Cc2ccc(F)cc2)C(=O)N[C@@H](C[C@@H]2CCCNC2=O)[C@@H]2OC(=O)N(C(C)C)C2=N)no1 | 0.51
CCCCN1C(=N)[C@@H]([C@H](C[C@@H]2CCCNC2=O)NC(=O)[C@H](Cc2ccc(F)cc2)NC(=O)c2cc(C)on2)OC1=O | 12.7
CCN1C(=N)[C@H]([C@H](C[C@@H]2CCCNC2=O)NC(=O)[C@H](Cc2ccc(F)cc2)NC(=O)c2cc(C)on2)OC1=O | 17.2
Cc1cc(C(=O)N[C@@H](Cc2ccc(F)cc2)C(=O)N[C@@H](C[C@@H]2CCCNC2=O)[C@H]2OC(=O)N(C3CC3)C2=N)no1 | 8.81
Cc1cc(C(=O)N[C@@H](Cc2ccc(F)cc2)C(=O)N[C@@H](C[C@@H]2CCCNC2=O)[C@H](C#N)OC(=O)C(C)C)no1 | 2.61
CNC(=O)O[C@@H](C#N)[C@H](C[C@@H]1CCCNC1=O)NC(=O)[C@H](Cc1ccc(F)cc1)NC(=O)c1cc(C)on1 | 0.62
Cc1cc(C(=O)N[C@@H](Cc2ccc(F)cc2)C(=O)N[C@@H](C[C@@H]2CCCNC2=O)[C@H](C#N)OC(=O)N2CCOCC2)no1 | > 100

System: not listed separately
Assay: Cytotoxicity in human RD cells assessed as reduction in cell viability incubated for 24 hrs by WST1 assay
Type: cell-based
Conditions: not given
Summary of the method: as §1

Compound | CC50 at 24 h [µM]
Cc1cc(C(=O)N[C@@H](Cc2ccc(F)cc2)C(=O)N[C@@H](C[C@@H]2CCCNC2=O)[C@@H](C#N)OC(=O)NC2CC2)no1 | > 100
Cc1cc(C(=O)N[C@@H](Cc2ccc(F)cc2)C(=O)N[C@@H](C[C@@H]2CCCNC2=O)[C@@H]2OC(=O)N(C(C)C)C2=N)no1 | > 100
CCCCN1C(=N)[C@@H]([C@H](C[C@@H]2CCCNC2=O)NC(=O)[C@H](Cc2ccc(F)cc2)NC(=O)c2cc(C)on2)OC1=O | > 100
CCN1C(=N)[C@H]([C@H](C[C@@H]2CCCNC2=O)NC(=O)[C@H](Cc2ccc(F)cc2)NC(=O)c2cc(C)on2)OC1=O | > 100
Cc1cc(C(=O)N[C@@H](Cc2ccc(F)cc2)C(=O)N[C@@H](C[C@@H]2CCCNC2=O)[C@H]2OC(=O)N(C3CC3)C2=N)no1 | > 100
Cc1cc(C(=O)N[C@@H](Cc2ccc(F)cc2)C(=O)N[C@@H](C[C@@H]2CCCNC2=O)[C@H](C#N)OC(=O)C(C)C)no1 | > 100
CNC(=O)O[C@@H](C#N)[C@H](C[C@@H]1CCCNC1=O)NC(=O)[C@H](Cc1ccc(F)cc1)NC(=O)c1cc(C)on1 | > 100
Cc1cc(C(=O)N[C@@H](Cc2ccc(F)cc2)C(=O)N[C@@H](C[C@@H]2CCCNC2=O)[C@H](C#N)OC(=O)N2CCOCC2)no1 | > 100
